# Measured values from PubChem BioAssay.
# Activity calls are given as the source filed them.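 How the source made its calls, unless noted: active means fluorescence slope after compound addition differing from the mean of all tested samples at 99.7% confidence, mostly higher but some lower; inactive means the rest.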
# Columns and labels:
# [1] = inhibitors of TNFa-induced NFkB p65 translocation, primary screen, imaging, HUVEC, MLSMR starter and 10KST1 sets (AID 438;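 active means inhibition above 20% together with a positive visual image hit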;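 further: compound added about 3h40 before a 20 min TNFalpha stimulation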;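 on inhibition: signal is the nuclear over cytoplasmic p65 intensity ratio per well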); details: HUVEC TNFa-induced p65 nuclear translocation; cell count: measured here: nuclei count (cytotoxicity indicator), at 2.08 µM; inhibition: at 2 µM, stronger effect = higher value, 0% TNFa-plus-vehicle, 100% no-TNFa wells
# [2] = reduction of polyQ htt aggregates in cells – imaging, exon1htt(103Q)mCFP cells, high-content imaging, primary screen (AID 483;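 active means visual image review flags a hit and inhibition of aggregation exceeds 20%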;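 further: compound exposure lasted 3 days before fixation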;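 on nuclei count: percent of the per-plate median nuclei count of sample wells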); details: exon1htt(103Q)mCFP cell line, aggregate imaging, at 2 µM; inhibition of aggregation: stronger effect = higher value; nuclei count: measured here: cell count, toxicity
# [3] = endothelial E-selectin expression blockers – imaging, HUVEC, immunofluorescence, MLSMR starter and 10KST1 sets, primary screen (AID 487;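 active means visually confirmed hit in the image check and inhibition above 20%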;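 on inhibition: signal is fraction of cell area covered by stained E-selectin grains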;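 on nuclei count: 100% = median nuclei count of all wells on the same plate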); details: HUVEC TNFalpha-induced E-selectin immunofluorescence imaging, at 2 µM; inhibition: stronger effect = higher value; nuclei count: measured here: cell number, toxicity
# [4] = molecular target: Voltage-gated potassium channel subunit beta-2 (Rattus norvegicus) (UniProt P62483); experiment: inhibitors of rat Kvbeta2 reductase activity – biochemical, NADPH fluorescence, primary screen (AID 622;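 active means fluorescence slope higher than the sample average by over 3 SD, cut at about -0.22 in these data, passing the limit was not always enough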;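 further: slope of raw intensity against log time taken from 70 to 1610 s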); details: recombinant KvBeta, 4-cyanobenzaldehyde reduction, at 10 µM, stronger effect = higher value
# [5] = molecular target: Voltage-gated potassium channel subunit beta-2 (Rattus norvegicus) (UniProt P62483); experiment: enhancers of rat Kvbeta2 NADPH turnover – biochemical, NADPH fluorescence, primary screen (AID 623;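 active means NADPH fluorescence slope more negative than the mean of all samples by about 3 SD, 99.7% confidence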;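 further: fluorescence intensity change per second fitted from 20 to 320 s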); details: Recombinant KvBeta, NADPH fluorescence decrease slope, 10 min; at 10 µM; stronger effect = lower value
# [6] = molecular target: Muscarinic acetylcholine receptor M4 (Homo sapiens) (UniProt P08173); experiment: M4-linked GIRK flux change, two-sided – cell-based, HEK293 M4/GIRK, thallium flux, BTC-AM, M4 allosteric agonist project, primary screen (AID 625); details: at 10 µM, actives lie on both sides;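 further: thallium influx through GIRK channels coupled to M4 in HEK293 cells with BTC-AM dye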
# Procedure, shortened: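 Material – HEK293 cells with M4 receptor and GIRK channels · Buffer or medium – pH 7.3 thallium assay buffer · Doses – one dose, 10 µM final · Timing – cells overnight at 37 °C, BTC-AM loading 1 h, reads 2 min total · Measured by – kinetic fluorescence with BTC-AM dye · Controls – carbachol and DMSO controls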
# [7] = blockers of RIG-like receptor reporter activation – cell-based, Sendai virus stimulus, luciferase, 10K MLSCN set, TLR/RLR signaling modifier project, primary screen (AID 602276;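 active means inhibition at or above 50% at 10 µM; inactive means inhibition below 50%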;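 further: firefly luciferase from ISG56 promoter only with Renilla not read in this screen; 0% = Sendai virus plus DMSO and 100% = medium plus DMSO without virus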); details: HEK293 RL24 IRF3 luciferase reporter, at 10 µM, stronger effect = higher value
# [8] = TLR3 IRF3 reporter activation blockers – cell-based, poly I:C stimulus, luciferase, 10K MLSCN set, primary screen (AID 602277;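 active means inhibition of the reporter signal at or above 50%; inactive means inhibition below 50%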); details: HEK293-TLR3 RL24 IRF3 luciferase reporter, at 10 µM, stronger effect = higher value
# Chain of Voltage-gated potassium channel subunit beta-2 (Rattus norvegicus) (P62483 whole entry, looked up): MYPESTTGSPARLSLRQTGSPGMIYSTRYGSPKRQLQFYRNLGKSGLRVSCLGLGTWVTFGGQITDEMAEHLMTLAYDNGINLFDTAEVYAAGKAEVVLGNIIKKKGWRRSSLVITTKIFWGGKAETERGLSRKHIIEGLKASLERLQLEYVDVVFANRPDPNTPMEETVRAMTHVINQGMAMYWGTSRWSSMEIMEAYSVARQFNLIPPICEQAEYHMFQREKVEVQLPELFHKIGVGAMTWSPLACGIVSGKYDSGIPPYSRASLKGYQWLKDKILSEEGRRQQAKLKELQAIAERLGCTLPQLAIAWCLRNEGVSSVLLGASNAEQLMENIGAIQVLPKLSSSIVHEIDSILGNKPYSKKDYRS
# Chain of Muscarinic acetylcholine receptor M4 (Homo sapiens) (P08173 whole entry, looked up): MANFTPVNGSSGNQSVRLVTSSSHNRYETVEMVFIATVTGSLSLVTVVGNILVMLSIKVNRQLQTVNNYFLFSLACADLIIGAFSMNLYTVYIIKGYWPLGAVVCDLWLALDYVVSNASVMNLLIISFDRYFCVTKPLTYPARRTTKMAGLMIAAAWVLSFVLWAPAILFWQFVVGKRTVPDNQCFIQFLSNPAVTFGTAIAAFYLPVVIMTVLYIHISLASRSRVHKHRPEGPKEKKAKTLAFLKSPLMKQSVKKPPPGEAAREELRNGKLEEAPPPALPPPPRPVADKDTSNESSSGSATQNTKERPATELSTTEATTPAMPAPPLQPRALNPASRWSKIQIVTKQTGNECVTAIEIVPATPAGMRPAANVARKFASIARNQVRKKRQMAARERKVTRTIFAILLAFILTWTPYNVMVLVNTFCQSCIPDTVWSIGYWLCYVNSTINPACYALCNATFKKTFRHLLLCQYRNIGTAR
Structure (SMILES),cell count [1],inhibition [1],inhibition of aggregation [2],nuclei count [2],inhibition [3],nuclei count [3],fluorescence slope [4],NADPH fluorescence slope [5],fluorescence slope [6],inhibition [7],inhibition [8]
COc1cccc(OC)c1C(=O)n1nc(C)cc1C,489,-18.1% (inactive),-12.3% (inactive),99.8%,-10.8% (inactive),95.6%,-0.591 (inactive),-3.7e-05 (inactive),0.00413 (inactive),14.5% (inactive),4.66% (inactive)
CCCOc1ccc([C@@H]2C3CN(C(=O)OCC)CC=C3C(C#N)=C(N)C2(C#N)C#N)cc1OC (some centres undefined),743,-23.3% (inactive),14.7% (inactive),102%,-44.9% (inactive),112%,-0.237 (inactive),-2.5e-05 (inactive),0.00528 (inactive),11% (inactive),-2.37% (inactive)
CCOC(=O)C1=C(CC)Nc2ccccc2N=C1NC(=O)Cn1cnc2ccccc2c1=O,529,6.3% (inactive),6.9% (inactive),117%,-28.7% (inactive),123%,-0.534 (inactive),-4.1e-05 (inactive),0.00608 (inactive),10.4% (inactive),20% (inactive)
CC(C)CCn1c(N)c(S(=O)(=O)c2cccs2)c2nc3ccccc3nc21,652,2% (inactive),0% (inactive),105%,-67.7% (inactive),124%,-0.398 (inactive),1.8e-05 (inactive),0.00628 (inactive),8.07% (inactive),-1.32% (inactive)
Cc1cc(C)n2cc(CSCc3ccco3)nc2n1,566,-13.6% (inactive),4.9% (inactive),89.3%,18.2% (inactive),88.2%,-0.238 (inactive),-2.7e-05 (inactive),0.00628 (inactive),11.1% (inactive),8.26% (inactive)
COc1cc(C)nc(OCCNC(=O)COc2ccc(Cl)cc2C)n1,705,23.3% (active),-16% (inactive),109%,-53.9% (inactive),123%,-0.499 (inactive),0.00012 (inactive),0.00677 (inactive),-3.41% (inactive),-6.37% (inactive)
Cc1cnc(-c2nnc(N(C)C(=O)C3CCOC3)s2)cn1 (centres undefined),340,-12.1% (inactive),26.6% (inactive),79%,41.6% (inactive),88.5%,-0.552 (inactive),-6.2e-06 (inactive),0.00481 (inactive),-2.32% (inactive),-11.8% (inactive)
O=C1CSC(c2cn(-c3ccccc3)nc2-c2ccccc2)N1Cc1ccco1 (centres undefined),480,-6.3% (inactive),5.2% (inactive),108%,-89.3% (inactive),88.2%,-0.568 (inactive),-2.8e-05 (inactive),0.00714 (inactive),-1.04% (inactive),11.5% (inactive)
COc1cc(CC(=O)NCc2ccc3c(c2)OCO3)cc(OC)c1OC,698,-7.8% (inactive),-5.2% (inactive),142%,-43.8% (inactive),124%,-0.519 (inactive),-0.000135 (inactive),0.00565 (inactive),6.85% (inactive),10.7% (inactive)
CCOC(=O)c1c(C)c(C(=O)NCC2CCCO2)c(C)n1C (centres undefined),267,-2% (inactive),-10.1% (inactive),94.7%,-8% (inactive),74.6%,-0.461 (inactive),-6e-06 (inactive),0.00685 (inactive),14.1% (inactive),20.9% (inactive)
COc1ccc(OC)c(C(=O)c2nc3c(n2O)CCCCC3)c1,332,-1.1% (inactive),-40.7% (inactive),114%,-55% (inactive),103%,-0.567 (inactive),-6.5e-05 (inactive),0.00381 (inactive),5.91% (inactive),7.03% (inactive)
Cc1cc(NC(=O)c2ccc(Cl)cc2)no1,206,0.8% (inactive),41.9% (active),92%,-58.4% (inactive),83.6%,-0.561 (inactive),1.1e-05 (inactive),0.00496 (inactive),-41.1% (inactive),-168% (inactive)
COc1cc(S(=O)(=O)NC2CCCCC2)ccc1Cl,405,7.6% (inactive),4.9% (inactive),89%,3.8% (inactive),94.9%,-0.417 (inactive),4.1e-05 (inactive),0.00482 (inactive),16.6% (inactive),31.9% (inactive)
CCOC(=O)Nc1ccc2c(c1)N(C(=O)CN(CC)CC)c1ccccc1C=C2,389,3.3% (inactive),-9.7% (inactive),108%,-96.2% (inactive),119%,-0.577 (inactive),-0.000132 (inactive),0.00312 (inactive),18.3% (inactive),26.3% (inactive)
O=C(CN1C(=O)CCSc2ccccc21)Nc1ccc(F)cc1,312,0.7% (inactive),-6% (inactive),100%,-8.3% (inactive),110%,-0.473 (inactive),4.1e-05 (inactive),0.00664 (inactive),-6.29% (inactive),2.08% (inactive)
O=c1cc(-c2ccccc2)[nH]c2nc3ccccc3n12,302,-1.2% (inactive),15.1% (inactive),99.6%,-4.8% (inactive),96.2%,-0.422 (inactive),2.4e-05 (inactive),0.00541 (inactive),40.6% (inactive),27% (inactive)
Cc1nc(NC2=NCN(CCc3ccccc3)CN2)nc2c(C)cccc12,428,46.4% (active),-2.2% (inactive),79.5%,-18.7% (inactive),104%,-0.457 (inactive),-1.3e-05 (inactive),0.0048 (inactive),27.7% (inactive),28.3% (inactive)
Cc1cccc(-n2ncc3c(NCc4ccccn4)ncnc32)c1,351,-16.8% (inactive),4.2% (inactive),101%,0.4% (inactive),122%,-0.592 (inactive),-4.2e-05 (inactive),0.00598 (inactive),-33.2% (inactive),-129% (inactive)
CCOC(=O)c1[nH]c(C)c(C(=O)N(C)C)c1C,684,-10.9% (inactive),14.5% (inactive),111%,-68% (inactive),106%,-0.465 (inactive),-1.4e-05 (inactive),0.00674 (inactive),-36.1% (inactive),99.3% (active)
CN(CC(=O)N1CCN(c2ccccn2)CC1)S(=O)(=O)c1ccc2ccccc2c1,395,0.9% (inactive),1.9% (inactive),115%,-109% (inactive),119%,-0.478 (inactive),-7e-05 (inactive),0.00469 (inactive),4.05% (inactive),4.08% (inactive)
Cc1c(=O)n(OCc2ccccn2)c2ccccc2[n+]1[O-],208,-18.3% (inactive),27.8% (inactive),112%,14.4% (inactive),89.2%,-0.412 (inactive),-1.8e-05 (inactive),0.00625 (inactive),11.7% (inactive),16.8% (inactive)
O=c1nc(N2CCCC2)nc(Nc2ccccc2)[nH]1,478,8.9% (inactive),-12.9% (inactive),112%,-62.6% (inactive),115%,-0.559 (inactive),-4e-05 (inactive),0.00545 (inactive),3.72% (inactive),3.61% (inactive)
COc1ccccc1NC(=O)N1CCN(c2cccc(C(F)(F)F)c2)CC1,380,4.7% (inactive),12.5% (inactive),107%,-103% (inactive),118%,-0.27 (inactive),-2.7e-05 (inactive),0.00535 (inactive),-10.2% (inactive),-42% (inactive)
CCC(=O)c1ccc(OCCN2CCOCC2)cc1,387,-5.3% (inactive),-1.8% (inactive),107%,-104% (inactive),120%,-0.566 (inactive),-4.5e-05 (inactive),0.00623 (inactive),6.75% (inactive),7.43% (inactive)
O=C(CCN1CCN(C(=O)c2ccco2)CC1)Nc1ccc(F)cc1,356,-2.6% (inactive),-11.1% (inactive),87.1%,-78.7% (inactive),108%,-0.459 (inactive),0.000122 (inactive),0.00658 (inactive),11.5% (inactive),20.2% (inactive)
N#CCSc1nc(-c2ccccc2)cs1,371,5% (inactive),1.3% (inactive),103%,-25.1% (inactive),109%,-0.566 (inactive),-1.8e-05 (inactive),0.0051 (inactive),-34.5% (inactive),-75.5% (inactive)
O=C(O)CCCC(=O)NCCc1ccncc1,425,8.1% (inactive),-3.6% (inactive),112%,1.4% (inactive),112%,-0.519 (inactive),-7e-06 (inactive),0.00581 (inactive),3.6% (inactive),33.4% (inactive)
Cc1ccc(-c2nnnn2CS(=O)(=O)c2ccccc2)cc1,433,-11.8% (inactive),-9.7% (inactive),114%,-19.4% (inactive),122%,-0.598 (inactive),-1.2e-05 (inactive),0.006 (inactive),16.3% (inactive),10.5% (inactive)
Cc1sc2ncnc(OCC(=O)N3CCN(S(=O)(=O)c4ccccc4)CC3)c2c1C,247,-7.7% (inactive),11.8% (inactive),90.7%,16.8% (inactive),91.8%,-0.498 (inactive),3.8e-05 (inactive),0.00565 (inactive),16.8% (inactive),15.1% (inactive)
